Measurements: ChEMBL document CHEMBL1147868, “Synthesis of novel triazole derivatives as inhibitors of cytochrome P450 14alpha-demethylase (CYP51)” (2007)
In brackets after ≈: the same amount, converted by molar mass.

How the values were obtained:
Format in all cases: functional
[1] = system: Candida parapsilosis; assay: Antifungal activity against Candida parapsilosis ATCC 0306392 after 7 days by micro-broth dilution method; conditions: Lodderomyces parapsilosis, ATCC 0306392, 168 h
Summary of the method: (§1)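 Micro-broth dilution followed NCCLS methods, using an ATCC standard quality-control strain for C. parapsilosis and a clinical isolate for C. tropicalis. Compounds were dissolved in DMSO, serially diluted in growth medium and incubated at 35 C. MIC80 was the first well with about 80% growth reduction compared with the drug-free well.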

[2] = system: Candida albicans; assay: Antifungal activity against Candida albicans ATCC Y0109 after 24 hrs by micro-broth dilution method
Summary of the method: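 An ATCC standard quality-control strain was included in each run of an NCCLS micro-broth dilution assay. Compounds were dissolved in DMSO, serially diluted in growth medium and incubated at 35 C. Reading was at 24 h, and MIC80 was the first well showing roughly 80% growth reduction versus the drug-free control.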

[3] = system: Candida tropicalis; assay: Antifungal activity against Candida tropicalis after 7 days by micro-broth dilution method; conditions: 168 h; summary of the method: as §1
[4] = system: Cryptococcus neoformans; assay: Antifungal activity against Cryptococcus neoformans ATCC BLS108 after 72 hrs by micro-broth dilution method
Summary of the method: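 This ATCC standard quality-control strain was tested in every assay by NCCLS microdilution. Test agents were dissolved in DMSO and serially diluted in growth medium. Cultures were incubated at 35 C and read at 72 h. MIC80 was the first well with approximately 80% reduced growth relative to the drug-free well.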

[5] = system: Aspergillus fumigatus; assay: Antifungal activity against Aspergillus fumigatus after 7 days by micro-broth dilution method; conditions: 168 h
Summary of the method: (§2)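 Clinical isolates supplied by a hospital were tested by NCCLS broth microdilution. Compounds were dissolved in DMSO, serially diluted in growth medium, inoculated and incubated at 35 C. Growth was read at 7 days for filamentous fungi. MIC80 was taken as the first well with about 80% less growth than the drug-free well.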

[6] = system: Trichophyton rubrum; assay: Antifungal activity against Trichophyton rubrum after 7 days by microbroth dilution method; conditions: 168 h; summary of the method: as §2
[7] = system: Fonsecaea compacta; assay: Antifungal activity against Fonsecaea compacta after 7 days by micro-broth dilution method; conditions: 168 h; summary of the method: as §2
[8] = system: Microsporum; assay: Antifungal activity against Microsporum gypseum after 7 days by micro-broth dilution method; conditions: 168 h; summary of the method: as §2

| MIC80 [1] [µg/mL] | MIC80 [2] [µg/mL] | MIC80 [3] [µg/mL] | MIC80 [4] [µg/mL] | MIC80 [5] [µg/mL] | MIC80 [6] [µg/mL] | MIC80 [7] [µg/mL] | MIC80 [8] [µg/mL] | Structure (SMILES) |
| --- | --- | --- | --- | --- | --- | --- | --- | --- |
| 0.0152 (≈ 0.0269 µM) | 0.25 (≈ 0.443 µM) | 0.0625 (≈ 0.111 µM) | 0.25 (≈ 0.443 µM) | 1 (≈ 1.77 µM) | 0.0625 (≈ 0.111 µM) | 0.25 (≈ 0.443 µM) | 0.0152 (≈ 0.0269 µM) | Cc1ccc(C(=O)Nc2ccc(N3CCN(CC(O)(Cn4cncn4)c4ccc(F)cc4F)CC3)c(F)c2)cc1C (configuration not stated) |
| 0.0625 (≈ 0.107 µM) | 0.0152 (≈ 0.0261 µM) | 0.0625 (≈ 0.107 µM) | 1 (≈ 1.72 µM) | 1 (≈ 1.72 µM) | 0.0152 (≈ 0.0261 µM) | 1 (≈ 1.72 µM) | 0.0625 (≈ 0.107 µM) | O=C(Nc1ccc(N2CCN(CC(O)(Cn3cncn3)c3ccc(F)cc3F)CC2)c(F)c1)c1ccccc1[N+](=O)[O-] (configuration not stated) |
| 0.0152 (≈ 0.0266 µM) | 0.0625 (≈ 0.109 µM) | 0.0152 (≈ 0.0266 µM) | 0.25 (≈ 0.438 µM) | 0.25 (≈ 0.438 µM) | 0.0625 (≈ 0.109 µM) | 0.0625 (≈ 0.109 µM) | 0.25 (≈ 0.438 µM) | O=C(Nc1ccc(N2CCN(CC(O)(Cn3cncn3)c3ccc(F)cc3F)CC2)c(F)c1)c1ccc(Cl)cc1 (configuration not stated) |
| 0.0152 (≈ 0.0266 µM) | 0.0152 (≈ 0.0266 µM) | 0.0152 (≈ 0.0266 µM) | 0.25 (≈ 0.438 µM) | 1 (≈ 1.75 µM) | 0.0152 (≈ 0.0266 µM) | 0.0625 (≈ 0.109 µM) | 0.0152 (≈ 0.0266 µM) | O=C(Nc1ccc(N2CCN(CC(O)(Cn3cncn3)c3ccc(F)cc3F)CC2)c(F)c1)c1ccccc1Cl (configuration not stated) |
| 0.25 (≈ 0.578 µM) | 0.25 (≈ 0.578 µM) | 4 (≈ 9.25 µM) | 0.0152 (≈ 0.0351 µM) | 4 (≈ 9.25 µM) | 0.25 (≈ 0.578 µM) | 0.25 (≈ 0.578 µM) | 0.0625 (≈ 0.145 µM) | Nc1ccc(N2CCN(CC(O)(Cn3cncn3)c3ccc(F)cc3F)CC2)c(F)c1 (configuration not stated) |
| 0.25 (≈ 0.443 µM) | 0.25 (≈ 0.443 µM) | 0.0625 (≈ 0.111 µM) | 0.0625 (≈ 0.111 µM) | 1 (≈ 1.77 µM) | 0.0625 (≈ 0.111 µM) | 0.25 (≈ 0.443 µM) | 0.0152 (≈ 0.0269 µM) | Cc1ccc(C(=O)Nc2ccc(N3CCN(CC(O)(Cn4cncn4)c4ccc(F)cc4F)CC3)c(F)c2)c(C)c1 (configuration not stated) |
| 0.0152 (≈ 0.0268 µM) | 0.0152 (≈ 0.0268 µM) | 0.0152 (≈ 0.0268 µM) | 0.0625 (≈ 0.11 µM) | 0.25 (≈ 0.441 µM) | 0.25 (≈ 0.441 µM) | 0.25 (≈ 0.441 µM) | 0.25 (≈ 0.441 µM) | COc1ccc(C(=O)Nc2ccc(N3CCN(CC(O)(Cn4cncn4)c4ccc(F)cc4F)CC3)c(F)c2)cc1 (configuration not stated) |
| 1 (≈ 1.69 µM) | 1 (≈ 1.69 µM) | 1 (≈ 1.69 µM) | 1 (≈ 1.69 µM) | 16 (≈ 27 µM) | 1 (≈ 1.69 µM) | 0.0625 (≈ 0.105 µM) | 0.0625 (≈ 0.105 µM) | CCCCc1ccc(C(=O)Nc2ccc(N3CCN(CC(O)(Cn4cncn4)c4ccc(F)cc4F)CC3)c(F)c2)cc1 (configuration not stated) |
| 0.25 (≈ 0.432 µM) | 1 (≈ 1.73 µM) | 0.25 (≈ 0.432 µM) | 0.0625 (≈ 0.108 µM) | 4 (≈ 6.91 µM) | 0.25 (≈ 0.432 µM) | 0.25 (≈ 0.432 µM) | 0.25 (≈ 0.432 µM) | CC(C)c1ccc(C(=O)Nc2ccc(N3CCN(CC(O)(Cn4cncn4)c4ccc(F)cc4F)CC3)c(F)c2)cc1 (configuration not stated) |
| 0.0625 (≈ 0.108 µM) | 1 (≈ 1.73 µM) | 1 (≈ 1.73 µM) | 1 (≈ 1.73 µM) | 4 (≈ 6.91 µM) | 0.25 (≈ 0.432 µM) | 0.25 (≈ 0.432 µM) | 0.25 (≈ 0.432 µM) | CCCc1ccc(C(=O)Nc2ccc(N3CCN(CC(O)(Cn4cncn4)c4ccc(F)cc4F)CC3)c(F)c2)cc1 (configuration not stated) |
| 0.0625 (≈ 0.101 µM) | 0.0152 (≈ 0.0245 µM) | 0.0625 (≈ 0.101 µM) | 0.25 (≈ 0.403 µM) | 1 (≈ 1.61 µM) | 0.0625 (≈ 0.101 µM) | 0.0625 (≈ 0.101 µM) | 0.0625 (≈ 0.101 µM) | O=C(Nc1ccc(N2CCN(CC(O)(Cn3cncn3)c3ccc(F)cc3F)CC2)c(F)c1)c1ccc(OC(F)(F)F)cc1 (configuration not stated) |
| 1 (≈ 1.72 µM) | 0.25 (≈ 0.43 µM) | 4 (≈ 6.88 µM) | 0.25 (≈ 0.43 µM) | 4 (≈ 6.88 µM) | 0.25 (≈ 0.43 µM) | 0.0625 (≈ 0.107 µM) | 0.0625 (≈ 0.107 µM) | O=C(Nc1ccc(N2CCN(CC(O)(Cn3cncn3)c3ccc(F)cc3F)CC2)c(F)c1)c1ccc([N+](=O)[O-])cc1 (configuration not stated) |

| Structure (SMILES) | MIC80 [1] [µg/mL] | MIC80 [2] [µg/mL] | MIC80 [3] [µg/mL] | MIC80 [4] [µg/mL] | MIC80 [5] [µg/mL] | MIC80 [6] [µg/mL] | MIC80 [7] [µg/mL] | MIC80 [8] [µg/mL] |
| --- | --- | --- | --- | --- | --- | --- | --- | --- |
| CC(=O)N1CCN(c2ccc(OC[C@H]3CO[C@](Cn4ccnc4)(c4ccc(Cl)cc4Cl)O3)cc2)CC1 [KETOCONAZOLE] | 0.0625 (≈ 0.118 µM) | 0.0625 (≈ 0.118 µM) | 0.0625 (≈ 0.118 µM) | 0.0625 (≈ 0.118 µM) | 1 (≈ 1.88 µM) | 0.0625 (≈ 0.118 µM) | 0.0625 (≈ 0.118 µM) | 0.0039 (≈ 0.00734 µM) |
| C[C@@H]1[C@H](O)[C@@H](C)/C=C/C=C/C=C/C=C/C=C/C=C/C=C/[C@H](O[C@@H]2O[C@H](C)[C@@H](O)[C@H](N)[C@@H]2O)C[C@@H]2O[C@](O)(C[C@@H](O)C[C@@H](O)[C@H](O)CC[C@@H](O)C[C@@H](O)CC(=O)O[C@H]1C)C[C@H](O)[C@H]2C(=O)O [AMPHOTERICIN B] | 0.0152 (≈ 0.0164 µM) | 1 (≈ 1.08 µM) | 0.0625 (≈ 0.0676 µM) | 1 (≈ 1.08 µM) | 4 (≈ 4.33 µM) | 1 (≈ 1.08 µM) | 16 (≈ 17.3 µM) | 0.0039 (≈ 0.00422 µM) |
